Columns and labels:
Conditions in all cases: stereoisomer not certain
UniProt Q8VH21 = biological target: T1, UniProt Q8VH21
T1 sequence (whole entry): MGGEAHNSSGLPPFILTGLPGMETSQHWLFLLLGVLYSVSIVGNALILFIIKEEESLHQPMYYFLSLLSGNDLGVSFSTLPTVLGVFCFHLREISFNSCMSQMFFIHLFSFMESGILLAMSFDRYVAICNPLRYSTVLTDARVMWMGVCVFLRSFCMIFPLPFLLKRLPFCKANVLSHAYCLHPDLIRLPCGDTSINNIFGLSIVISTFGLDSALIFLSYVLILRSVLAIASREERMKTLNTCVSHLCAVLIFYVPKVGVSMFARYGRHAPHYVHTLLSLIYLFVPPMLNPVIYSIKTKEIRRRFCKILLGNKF
Outline: (§1)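 Assay methods differ from source to source, frequently being transient luciferase assays in mammalian cell lines. For each receptor–molecule pair, the label responsive (active) applies when the original authors judged the measured signal statistically different from baseline, and non-responsive (inactive) applies otherwise.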

UniProt Q924H8 = biological target: T2, UniProt Q924H8
T2 sequence (whole entry): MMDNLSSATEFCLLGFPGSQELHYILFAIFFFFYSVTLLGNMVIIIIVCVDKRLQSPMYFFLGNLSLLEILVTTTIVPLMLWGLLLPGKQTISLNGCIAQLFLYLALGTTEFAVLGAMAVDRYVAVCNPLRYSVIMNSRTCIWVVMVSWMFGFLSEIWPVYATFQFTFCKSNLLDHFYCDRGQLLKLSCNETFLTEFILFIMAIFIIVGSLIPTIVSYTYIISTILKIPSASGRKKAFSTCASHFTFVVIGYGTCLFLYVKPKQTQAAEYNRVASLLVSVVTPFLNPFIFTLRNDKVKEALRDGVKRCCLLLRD
Outline: as §1

UniProt Q920P1 = biological target: T3, UniProt Q920P1
T3 sequence (whole entry): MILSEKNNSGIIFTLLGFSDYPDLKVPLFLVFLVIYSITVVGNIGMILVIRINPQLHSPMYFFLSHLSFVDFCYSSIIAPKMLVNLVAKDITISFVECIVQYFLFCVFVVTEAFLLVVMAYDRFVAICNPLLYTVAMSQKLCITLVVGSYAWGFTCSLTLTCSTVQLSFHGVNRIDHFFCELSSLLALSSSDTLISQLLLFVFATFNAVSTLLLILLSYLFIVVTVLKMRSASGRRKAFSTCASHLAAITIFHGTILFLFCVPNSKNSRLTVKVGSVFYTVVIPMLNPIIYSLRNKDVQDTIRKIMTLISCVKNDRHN
Outline: as §1

UniProt Q920P2 = biological target: T4, UniProt Q920P2
T4 sequence (whole entry): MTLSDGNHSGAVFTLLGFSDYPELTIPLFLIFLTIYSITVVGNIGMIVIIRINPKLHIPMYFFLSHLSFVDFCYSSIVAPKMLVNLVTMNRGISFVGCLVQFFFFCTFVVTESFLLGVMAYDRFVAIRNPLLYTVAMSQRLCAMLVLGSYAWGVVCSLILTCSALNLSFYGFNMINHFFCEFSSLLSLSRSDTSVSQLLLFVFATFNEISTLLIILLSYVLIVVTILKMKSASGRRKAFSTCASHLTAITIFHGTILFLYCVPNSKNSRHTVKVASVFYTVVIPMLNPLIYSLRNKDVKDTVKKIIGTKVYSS
Outline: as §1

UniProt Q99NH4 = biological target: UniProt Q99NH4
UniProt Q99NH4, sequence (Q99NH4 as listed by the source): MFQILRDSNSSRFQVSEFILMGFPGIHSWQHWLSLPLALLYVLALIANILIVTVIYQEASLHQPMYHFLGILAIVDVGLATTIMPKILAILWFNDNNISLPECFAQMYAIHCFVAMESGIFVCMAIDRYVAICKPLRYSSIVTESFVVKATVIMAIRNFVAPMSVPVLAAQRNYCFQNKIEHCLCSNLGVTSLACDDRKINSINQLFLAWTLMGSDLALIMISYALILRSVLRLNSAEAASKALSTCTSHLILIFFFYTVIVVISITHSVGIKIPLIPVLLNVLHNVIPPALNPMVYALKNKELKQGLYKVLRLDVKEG
Outline: as §1

UniProt Q924X8 = biological target: UniProt Q924X8
UniProt Q924X8, sequence (Q924X8 as listed by the source): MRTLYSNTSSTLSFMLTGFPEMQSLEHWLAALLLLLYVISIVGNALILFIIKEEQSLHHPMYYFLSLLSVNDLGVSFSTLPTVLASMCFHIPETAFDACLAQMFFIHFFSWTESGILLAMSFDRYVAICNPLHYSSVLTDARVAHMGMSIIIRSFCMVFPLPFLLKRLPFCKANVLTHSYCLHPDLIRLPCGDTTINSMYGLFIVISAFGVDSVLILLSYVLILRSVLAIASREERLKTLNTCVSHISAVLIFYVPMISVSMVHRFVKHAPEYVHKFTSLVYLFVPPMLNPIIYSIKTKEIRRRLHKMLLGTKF
Outline: as §1

UniProt Q9WU94 = biological target: UniProt Q9WU94
UniProt Q9WU94, sequence (Q9WU94 as listed by the source): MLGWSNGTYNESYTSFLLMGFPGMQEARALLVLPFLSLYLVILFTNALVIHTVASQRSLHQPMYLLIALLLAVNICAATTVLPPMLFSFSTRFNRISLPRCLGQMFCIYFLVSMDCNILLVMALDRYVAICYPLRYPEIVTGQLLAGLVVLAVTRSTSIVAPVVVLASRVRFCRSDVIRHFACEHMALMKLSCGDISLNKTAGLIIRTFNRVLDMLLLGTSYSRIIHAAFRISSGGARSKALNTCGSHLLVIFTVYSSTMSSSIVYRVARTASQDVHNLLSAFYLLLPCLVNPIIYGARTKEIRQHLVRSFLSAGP
Outline: as §1

UniProt Q9EPN9 = biological target: T5, UniProt Q9EPN9
T5 sequence (whole entry): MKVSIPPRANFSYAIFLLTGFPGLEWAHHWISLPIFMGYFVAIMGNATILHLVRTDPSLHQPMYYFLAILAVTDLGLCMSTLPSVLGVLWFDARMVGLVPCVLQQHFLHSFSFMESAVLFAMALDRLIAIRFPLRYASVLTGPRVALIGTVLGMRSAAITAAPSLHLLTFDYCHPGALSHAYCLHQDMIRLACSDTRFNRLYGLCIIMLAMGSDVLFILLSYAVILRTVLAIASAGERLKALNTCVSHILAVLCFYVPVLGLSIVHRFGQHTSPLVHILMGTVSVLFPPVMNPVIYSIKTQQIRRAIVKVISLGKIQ
Outline: as §1

UniProt Q9R0K2 = biological target: UniProt Q9R0K2
UniProt Q9R0K2, sequence (Q9R0K2 as listed by the source): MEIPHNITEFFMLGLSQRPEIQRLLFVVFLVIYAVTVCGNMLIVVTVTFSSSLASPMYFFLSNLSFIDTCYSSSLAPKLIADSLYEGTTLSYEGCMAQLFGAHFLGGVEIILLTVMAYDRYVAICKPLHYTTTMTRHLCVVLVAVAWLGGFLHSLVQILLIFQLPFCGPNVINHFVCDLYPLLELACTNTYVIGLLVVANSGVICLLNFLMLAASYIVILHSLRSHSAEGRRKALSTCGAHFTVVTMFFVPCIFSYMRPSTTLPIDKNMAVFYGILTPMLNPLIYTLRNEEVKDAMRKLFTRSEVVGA
Outline: as §1

UniProt Q9WU86 = biological target: T6, UniProt Q9WU86
T6 sequence (whole entry): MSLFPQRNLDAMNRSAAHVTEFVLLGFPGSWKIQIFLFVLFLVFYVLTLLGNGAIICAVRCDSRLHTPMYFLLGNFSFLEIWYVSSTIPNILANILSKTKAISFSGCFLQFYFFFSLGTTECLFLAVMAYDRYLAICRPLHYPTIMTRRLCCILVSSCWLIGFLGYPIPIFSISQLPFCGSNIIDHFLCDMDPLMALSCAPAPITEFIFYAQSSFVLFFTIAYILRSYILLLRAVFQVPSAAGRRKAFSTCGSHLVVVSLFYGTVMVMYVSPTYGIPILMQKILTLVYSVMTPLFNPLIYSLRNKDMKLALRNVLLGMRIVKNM
Outline: as §1

Compound: Cc1ccc(OC(=O)Cc2ccccc2)cc1
- odorant receptor agonist call (UniProt Q8VH21): inactive
- odorant receptor agonist call (UniProt Q924H8): inactive

Compound: CC(C=O)Cc1ccc2c(c1)OCO2 (configuration not stated)
- odorant receptor agonist call (UniProt Q8VH21): inactive
- odorant receptor agonist call (UniProt Q924H8): inactive

Compound: OCc1ccc2c(c1)OCO2
- odorant receptor agonist call (UniProt Q8VH21): inactive
- odorant receptor agonist call (UniProt Q924H8): inactive

Compound: O=Cc1ccc2c(c1)OCO2
- odorant receptor agonist call (UniProt Q8VH21): inactive
- odorant receptor agonist call (UniProt Q920P1): inactive
- odorant receptor agonist call (UniProt Q920P2): inactive
- odorant receptor agonist call (UniProt Q924H8): inactive

Compound: CCCCC(Br)C(=O)O (configuration not stated)
- odorant receptor agonist call (UniProt Q8VH21): inactive
- odorant receptor agonist call (UniProt Q924H8): inactive
- odorant receptor agonist call (UniProt Q99NH4): active

Compound: CCCCCCC(Br)C(=O)O (configuration not stated)
- odorant receptor agonist call (UniProt Q8VH21): inactive
- odorant receptor agonist call (UniProt Q924H8): inactive

Compound: c1ccncc1
- odorant receptor agonist call (UniProt Q920P1): inactive
- odorant receptor agonist call (UniProt Q920P2): inactive

Compound: CSSC
- odorant receptor agonist call (UniProt Q8VH21): inactive
- odorant receptor agonist call (UniProt Q924H8): inactive

Compound: O=C(O)CCCCCCCBr
- odorant receptor agonist call (UniProt Q924X8): active
- odorant receptor agonist call (UniProt Q99NH4): active
- odorant receptor agonist call (UniProt Q9WU94): inactive

Compound: C=C(C)C1CC=C(C=O)CC1 (configuration not stated)
- odorant receptor agonist call (UniProt Q8VH21): inactive
- odorant receptor agonist call (UniProt Q924H8): inactive

Compound: Oc1ccccc1Br
- odorant receptor agonist call (UniProt Q8VH21): inactive
- odorant receptor agonist call (UniProt Q924H8): inactive

Compound: CCC1CCC(=O)O1 (configuration not stated)
- odorant receptor agonist call (UniProt Q9EPN9): inactive
- odorant receptor agonist call (UniProt Q9R0K2): inactive
- odorant receptor agonist call (UniProt Q9WU86): inactive

Compound: C=CCc1ccc2c(c1)OCO2
- odorant receptor agonist call (UniProt Q920P1): inactive
- odorant receptor agonist call (UniProt Q920P2): inactive

Compound: O=Cc1ccccc1
- odorant receptor agonist call (UniProt Q8VH21): active
- odorant receptor agonist call (UniProt Q924H8): inactive

Compound: C=CCOC(=O)Cc1ccccc1
- odorant receptor agonist call (UniProt Q8VH21): inactive
- odorant receptor agonist call (UniProt Q924H8): inactive
- odorant receptor agonist call (UniProt Q9EPN9): active
- odorant receptor agonist call (UniProt Q9R0K2): active
- odorant receptor agonist call (UniProt Q9WU86): inactive

Compound: O=CC=Cc1ccccc1
- odorant receptor agonist call (UniProt Q8VH21): inactive
- odorant receptor agonist call (UniProt Q924H8): inactive

Compound: COc1ccc(C=O)cc1
- odorant receptor agonist call (UniProt Q8VH21): inactive
- odorant receptor agonist call (UniProt Q924H8): inactive

Compound: O=c1cc(O)c2ccccc2o1
- odorant receptor agonist call (UniProt Q8VH21): inactive
- odorant receptor agonist call (UniProt Q924H8): inactive
- odorant receptor agonist call (UniProt Q9EPN9): inactive
- odorant receptor agonist call (UniProt Q9R0K2): inactive
- odorant receptor agonist call (UniProt Q9WU86): inactive

Compound: C=CCc1ccccc1
- odorant receptor agonist call (UniProt Q920P1): inactive
- odorant receptor agonist call (UniProt Q920P2): inactive
- odorant receptor agonist call (UniProt Q9EPN9): inactive
- odorant receptor agonist call (UniProt Q9R0K2): inactive
- odorant receptor agonist call (UniProt Q9WU86): active

— the M2OR odorant receptor database
